# Results: publication PMC3958936 (Bioorganic & medicinal chemistry, 2013)
# What was measured:
# IL-2 reporter gene = details: Jurkat T cells; data previously reported; ref Romo et al.[29]; cited from earlier work
# [1] = system: immortalized mouse embryonic fibroblasts (MEFs); assay type: cell-based; details: for IC50: Mus musculus, Fibroblast, read-out: estimated IC50, MEFs; for fold loss in activity in MEFs compared with cancer cell lines: estimated
# SK-MEL2 = experiment: Proliferation assay on SK-MEL2 cultured with reduced serum, 5% FBS; assay type: cell-based; details: 5% FBS versus 10% FBS
# cancer cell lines = details: cell culture, variety of cancer cell lines; cited from earlier work
# [2] = system: xenograft mouse models, melanoma models; details: several xenograft mouse models; cited from earlier work
# [3] = system: HeLa, RKO, HaCaT, Jurkat T, BAEC; experiment: Cell proliferation assays, first generation, statements pooled over cell lines; assay type: cell-based; details: for anti-proliferative IC50 values, in words: first generation protocol, cell lines tested
# DNA polymerases α and β = details: read-out: IC50, DNA polymerases α and β; direct in vitro inhibition; cited from earlier work
# SK-MEL2 melanoma cells = experiment: MTT cell proliferation assay, second-generation analogs, SK-MEL2; assay type: cell-based; details: versus DMDAPatA (2)
# Method in brief: (§1)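 HeLa and SK-MEL2 cells were grown in DMEM, Jurkat T cells in RPMI 1640, each with 10% FBS and pen-strep at 37 °C, 5% CO2. Adherent lines were seeded at 2000 cells/well and allowed to recover overnight; Jurkat were seeded at 5000 cells/well with no recovery. Compound was given in 0.1% DMSO final for 72 h, then MTT read-out.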
# Jurkat T cells = experiment: MTT cell proliferation assay, second-generation analogs, Jurkat T; assay type: cell-based, human; details: versus DMDAPatA (2)
# Method in brief: as §1
# [4] = system: HeLa, Jurkat T cells, and SK-MEL2; experiment: MTT cell proliferation assays, statements pooled over all three cell lines; assay type: cell-based; details: for cell proliferation inhibition activity, in words: all cell lines tested
# [5] = system: cap-dependent (eIF4AI/II-dependent) translation; experiment: In vitro translation assay in rabbit reticulocyte lysate, cap-dependent cistron; assay type: biochemical; details: for fold loss of activity in in vitro translation assay: versus DMDAPatA (2)
# Method in brief: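 Bicistronic reporter mRNA (cap-dependent firefly cistron; HCV IRES-driven Renilla cistron) was SP6-transcribed from linearized plasmid and purified. 200 ng RNA was translated in 20 μl rabbit reticulocyte lysate reactions with 70 mM KCl, 2 mM DTT and RNasin. Compound in DMSO was added at 5% (v/v) final. Reactions ran 1.5 h at 30 °C, then dual-luciferase read-out. Duplicates; 4 independent assays; IC50 by curve fitting, averaged.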
# HeLa = experiment: MTT cell proliferation assay, second-generation analogs, HeLa; assay type: cell-based, human; details: versus DMDAPatA (2)
# Method in brief: as §1
structure (smiles),measurement,setting,value
"CC(/C=C/C(C)=C/[C@@H]1Cc2nc(cs2)CCCCC(=O)O[C@@H](C)C/C(C)=C/C=C\C(=O)O1)=C\CN(C)C [Compound 2, C5-des-methyl, C3-des-amino pateamine A]",IC50 (nM) IL-2 reporter gene assay,IL-2 reporter gene,sub-nanomolar
same,IC50,[1],> 50 nM
same,fold loss in activity in MEFs compared with cancer cell lines,[1],roughly 5 fold
same,fold reduced anti-proliferative activity under 5% FBS,SK-MEL2,roughly 2 fold
same,"anti-proliferative IC50 values in cancer cell lines, in words",cancer cell lines,approximately single-digit nanomolar
same,anticancer activity in xenograft mouse models,[2],potent anticancer activity in several xenograft mouse models with especially significant regressions in melanoma models
same,fold lower activity than PatA in cell proliferation assays,[3]; DMDAPatA versus PatA,roughly 10 fold
same,"anti-proliferative IC50 values, in words",[3],single-digit nanomolar
same,IC50,DNA polymerases α and β,3000 to 19000 nM
C/C(Br)=C\[C@@H]1Cc2nc(cs2)CCCCC(=O)O[C@@H](C)C/C(C)=C/C=C\C(=O)O1 [Compound 5],fold loss of activity in SK-MEL2 cells,SK-MEL2 melanoma cells,≥ 700 fold
same,fold loss of activity in Jurkat T cells,Jurkat T cells,≥ 700 fold
CC(/C=C/CCCO)=C\[C@@H]1Cc2nc(cs2)CCCCC(=O)O[C@@H](C)C/C(C)=C/C#CC(=O)O1 [Compound 10g],"cell proliferation inhibition activity, in words",[4],did not demonstrate any significant cell proliferation inhibition activity
CC(/C=C/C(C)=C/[C@@H]1Cc2nc(cs2)CCCCC(=O)O[C@@H](C)C/C(C)=C/C=C\C(=O)O1)=C\CN1CCCC1 [Compound 9c],fold loss of activity in all cell lines,"[4]; versus DMDAPatA (2), HeLa, SK-MEL2, Jurkat T",~2 fold
same,fold loss of activity in in vitro translation assay,[5],2 fold
same,IC50,[1],> 100 nM
CC(/C=C/C=C/CO)=C\[C@@H]1Cc2nc(cs2)CCCCC(=O)O[C@@H](C)C/C(C)=C/C=C\C(=O)O1 [Compound 9e],IC50 (nM) cap-dependent translation inhibition,"[5]; rabbit reticulocyte lysate, 30 °C, 1.5 h, ± 1 standard deviation, N.E. = no effect up to concentration (nM) in parentheses",a degree of activity at high concentration
COCCC/C=C/C(C)=C/[C@@H]1Cc2nc(cs2)CCCCC(=O)O[C@@H](C)C/C(C)=C/C#CC(=O)O1 [Compound 10f],"cell proliferation inhibition activity, in words",[4],did not demonstrate any significant cell proliferation inhibition activity
"CC(/C=C/C(C)=C/[C@@H]1Cc2nc(cs2)[C@@H](C)C[C@@H](N)CC(=O)O[C@@H](C)C/C(C)=C/C=C\C(=O)O1)=C\CN(C)C [PatA (1), pateamine A, reference compound]","anti-proliferative IC50 values in cancer cell lines, in words",cancer cell lines,sub-nanomolar range
same,"anti-proliferative IC50 values, in words",[3],sub-nanomolar
C/C(Br)=C\[C@@H]1Cc2nc(cs2)CCCCC(=O)O[C@@H](C)C/C(C)=C/C=C/C(=O)O1 [Compound 6],"cell proliferation inhibition activity, in words",[4],inactive
CC(/C=C/C(C)=C/[C@@H]1Cc2nc(cs2)CCCCC(=O)O[C@@H](C)C/C(C)=C/C=C\C(=O)O1)=C\CN1CCOCC1 [Compound 9b],fold loss of activity in in vitro translation assay,[5],roughly 3 fold
same,IC50,[1],> 2000 nM
same,fold loss in activity in MEFs compared with cancer cell lines,[1],roughly 5 fold
same,fold loss of activity in HeLa cells,HeLa,greater than 400 fold
same,fold increase of activity under 5% FBS,SK-MEL2,roughly 2 fold
same,fold loss of activity in SK-MEL2 cells,SK-MEL2 melanoma cells,approximately 25 fold
same,fold loss of activity in Jurkat T cells,Jurkat T cells,at least 700 fold
CC(/C=C/C(C)=C/[C@@H]1Cc2nc(cs2)CCCCC(=O)O[C@@H](C)C/C(C)=C/C#CC(=O)O1)=C\CN(C)C [Compound 10a],"cell proliferation inhibition activity, in words",[4],no effect was observed
